The values below come from PMC8639468 (The Journal of Biological Chemistry, 2021).

One series can be described thus: MTT cytotoxicity assay. The series is classed as cell-based. To be noted: human, HeLa cells. A digest of the protocol: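 HeLa cells (1×10^4/well) grown 24 h, then exposed to serially diluted peptides for 1 h at 37 °C. Peptide removed; MTT added (5 mg/ml stock in PBS) in fresh medium for 4 h at 37 °C. Formazan dissolved in DMSO and read at 490 nm. Lethality = (Acon − A)/(Acon − Abl), using untreated cells and cell-free blank. IC50 from semilog curves, three independent measurements.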

The next series has as its system HeLa cells. Description: Saporin cytosolic delivery, MTT lethality. To be noted: SAP 10, 20, 50 μg/ml alone, 60 min. The series is classed as cell-based. A digest of the protocol: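 HeLa seeded at 1×10^4 cells/well and grown 24 h. Cells exposed to saporin, with or without vehicle peptide, for 1 h at 37 °C. After two PBS washes, cells kept in DMEM for 6 h at 37 °C. Viability read by MTT: formazan in DMSO at 490 nm, lethality calculated against untreated cells and cell-free blank.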

Where no end group is shown, it is not given here.

ILILILAAKLAKALKKEAKALK-NH2 [LP5] gave an IC50 at 1 h in “MTT cytotoxicity assay” of 13 µM.

Take ILILAAKLAKALKKEAKALK-NH2 [LP4]: the IC50 at 1 h in the series “MTT cytotoxicity assay” was above 128 µM.

ILILAAKLLKLLKKELKLLK-NH2 [LP2] displayed an IC50 at 1 h in “MTT cytotoxicity assay” of 1.3 µM.

With “SAP: membrane-impermeable ribosome-inactivation protein, 28.6 kDa cargo”, in the series with HeLa cells, the “cell survival with saporin alone” value is “barely affected”.

Substance KLLKLLKKELKLLK-NH2 [LP1] came in with an IC50 at 1 h in “MTT cytotoxicity assay” above 128 µM.

In the series “MTT cytotoxicity assay”, ILILAAKLLKALKKEAKLLK-NH2 [LP3] returned an IC50 at 1 h of 12.5 µM.
